Reference: article PMC3943421 (Biochemistry, 2012)
Where two headings read alike, the source gives them in different places. Values belong to the compound of their own block, whether it stands above or below them. Square brackets hold non-standard residues; d marks the D form. Peptide text beside a SMILES is read from it. pY = N[C@@H](Cc1ccc(OP(=O)(O)O)cc1)C(=O)O

Columns and labels:
[1] = target: FPRck-inhibited thrombin (anion-binding exosite II) (Homo sapiens, UniProt P00734); test: Surface plasmon resonance; conditions: SPR; for measurable binding to thrombin (in words): HBS-EP+, 25°C (Figure 3)
In short: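 Biotinylated peptides captured on streptavidin chips at 150 RU after three 60 s 1 M NaCl/50 mM NaOH conditioning pulses, with blank reference cells. HBS-EP+ (10 mM HEPES pH 7.4, 150 mM NaCl, 0.05% P20, 3 mM EDTA), 25°C. Serial thrombin injections for 20 s at 50 μl/min, 30 s dissociation, no regeneration. Buffer-only and reference signals subtracted. Equilibrium 1:1 Langmuir Kd from three replicates with fresh dilutions.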

γ′ analog peptide #7 = test: SPR
[2] = target: γ′ analog peptide #6 (pTyr422Tyr); test: SPR
[3] = target: γ′ analog peptide #13 (carboxyl terminal three charges substituted); test: SPR
[4] = target: wild-type γ′ peptide (fibrinogen γ′ chain 410-427, both tyrosines phosphorylated); test: SPR
[5] = target: γ′ analog peptide #12 (amino terminal three charges substituted); test: SPR
γ′ analog peptide #8 = test: SPR
[6] = target: γ′ analog peptide #4 (pTyr418Tyr); test: SPR
[7] = target: γ′ analog peptide #9 (Asp426Asn); test: SPR
γ′ analog peptide #1 = test: SPR
γ′ analog peptide #3 = test: SPR
γ′ analog peptide #2 = test: SPR
[8] = target: γ′ analog peptide #5 (Asp419Asn); test: SPR
[9] = target: wild-type γ′ peptide (fibrinogen γ′ chain 410-427, both tyrosines phosphorylated); test: SPR; remark: listed apart in the source
[10] = target: wild-type γ′ peptide (fibrinogen γ′ chain 410-427, both tyrosines phosphorylated); test: SPR; remark: listed apart in the source
[11] = target: wild-type γ′ peptide (fibrinogen γ′ chain 410-427, both tyrosines phosphorylated); test: SPR; remark: listed apart in the source
[12] = target: wild-type γ′ peptide (fibrinogen γ′ chain 410-427, both tyrosines phosphorylated); test: SPR; remark: listed apart in the source

- Kd ([1]; Kd (mean ± standard error of the mean), [NaCl] 150 mM, 25°C): 488 ± 42 nM
Compound: CC(C)C[C@H](NC(=O)[C@H](CC(=O)O)NC(=O)[C@H](CC(=O)O)NC(=O)[C@H](CCC(=O)O)NC(=O)[C@@H]1CCCN1C(=O)[C@H](Cc1ccc(OP(=O)(O)O)cc1)NC(=O)[C@H](CC(C)C)NC(=O)[C@H](CO)NC(=O)[C@H](CC(=O)O)NC(=O)[C@H](Cc1ccc(OP(=O)(O)O)cc1)NC(=O)[C@H](CCC(=O)O)NC(=O)[C@@H](NC(=O)[C@H](CCC(=O)O)NC(=O)[C@H](C)NC(=O)[C@@H]1CCCN1C(=O)[C@H](Cc1c[nH]cn1)NC(=O)[C@H](CCC(=O)O)NC(=O)[C@@H]1CCCN1)[C@@H](C)O)C(=O)O [Wild-type] (H-PEHPAETE[pY]DSL[pY]PEDDL-OH)

- Kd (γ′ analog peptide #7): 582 nM
- Kd [2]: 702 nM
- Kd [3]: 3190 nM
- Kd [4]: 440 nM
- Kd [5]: 1970 nM
- Kd (γ′ analog peptide #8): 608 nM
- Kd [6]: 583 nM
- Kd [7]: 465 nM
- Kd (γ′ analog peptide #1): 441 nM
- Kd (γ′ analog peptide #3): 541 nM
- Kd (γ′ analog peptide #2): 485 nM
- Kd [8]: 705 nM
- Kd [9]: 6050 nM
- Kd [10]: 18600 nM
- Kd [11]: 120000 nM
- Kd [12]: 488 nM
Compound: FPRck-inhibited thrombin (enzyme)

- measurable binding to thrombin (in words) [1]: complete absence of measurable binding
Compound: PEHPAETE YNSL YPEDDL [#10]

- measurable binding to thrombin (in words) [1]: no measurable interaction with thrombin
Compound: PQHPAQTQpYDSLpYPQNNL [#11]
